Results on 15 compounds are retold here after PubChem BioAssay.

Active and inactive are the calls of the source.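 The calls were made as follows, unless noted: active = GFP response above 150% of the DMSO level; inconclusive = fewer than 70 events counted for a yeast strain; inactive = the rest.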

Test [1] in a line: hit retest on RPL19A-GFP reporter strain – cell-based, S. cerevisiae, flow cytometry, cherry picks, mother/daughter gates, confirmation (AID 2270;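 active = GFP response below 50% of the DMSO control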). The conditions noted are these: 3 h, at 10 µM, stronger effect = lower value, 100 = same GFP as DMSO wells. On the technique in general: A flow cytometer gives signals particle by particle.
The nature of test [2]: yeast TOR pathway reporter LAP4-GFP change – cell-based, cherry picks, flow cytometry, mother/daughter gates, confirmation (AID 2271;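 active = GFP response above 150% of the DMSO control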;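 also: ratio of sample to DMSO plate mean so 100% equals DMSO level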). To be noted: S. cerevisiae LAP4-GFP strain, 3 h, at 10 µM, stronger effect = higher value, 100 means same as DMSO control. Put shortly:
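System – GFP-fusion yeast strain · Amount – 0.2 OD600 cells · Buffer or medium – SC growth medium · Dosing – single test-compound dose, 10 µM final · Schedule – 3 h treatment at 30 °C with rotation · Detection – GFP by flow cytometry · Read-out – per-gate (all, mother, daughter) GFP response vs DMSO · Benchmarks – positive rapamycin (400 ng/mL), negative DMSO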

Test [3] in a line: TOR pathway reporter MEP2-GFP, retest of hits – S. cerevisiae, flow cytometry GFP, cherry picks, confirmation (AID 2272;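 active = GFP response above 150% of the DMSO control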;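 also: ratio of well signal to plate DMSO mean so 100% equals DMSO level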). The conditions noted are these: S. cerevisiae MEP2-GFP strain, 3 h, at 10 µM, stronger effect = higher value.
Test [4] is described as follows: yeast AGP1-GFP fluorescence change, single-dose – cell-based, flow cytometry, S. cerevisiae, cherry picks, confirmation (AID 2273).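 Also: median GFP channel fluorescence over the whole cell population gate.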 The conditions noted are these: S. cerevisiae AGP1-GFP strain, 3 h, at 10 µM.
Test [5] in a line: TOR pathway CIT2 reporter hit retest – S. cerevisiae, GFP fusion, cherry picks, mother/daughter gates, confirmation (AID 2274). The conditions noted are these: S. cerevisiae CIT2-GFP strain, flow cytometry, 3 h, at 10 µM, stronger effect = higher value.
[6] abbreviates: measured here: daughter cell gate.
[7] abbreviates: measured here: mother cell gate.
[8] abbreviates: measured here: daughter cell gate response.
The mark [9] stands for this setting: measured here: mother cell gate response.

On to `Cc1ccc(C2CC(c3ccco3)=NN2S(C)(=O)=O)cc1` (stereo not given), for which the GFP response vs DMSO in test [1] is 97.2% (inactive); in test [1] (setting [6]), 97%; in test [1] (setting [7]), 97.1%; in test [3], 106% (inactive). Moreover, the GFP response relative to DMSO in test [2] was 105% (inactive); in test [2] (setting [8]), 102%; in test [2] (setting [9]), 104%. In addition, the GFP response, % of DMSO in test [4] was 93.8% (inactive); in test [5], 96.4% (inactive); in test [5] (setting [6]), 98.3%; in test [5] (setting [7]) it was 95.6%.
For the compound `O=C(CN1C(=O)c2cccc3cccc(c23)C1=O)N1CCCCCC1`, the GFP response vs DMSO in test [1] is 102% (inactive); in test [1] (setting [6]) it was 101%; in test [1] (setting [7]), 101%; in test [3], 94.7% (inactive). For the same compound, the GFP response relative to DMSO in test [2] was 97% (inactive); in test [2] (setting [8]) it was 94.2%; in test [2] (setting [9]), 98.4%. Also, the GFP response, % of DMSO is 100% (inactive) in test [4], 100% (inactive) in test [5], 101% in test [5] (setting [6]) and 101% in test [5] (setting [7]).
On to `CCOC(=O)c1ccc(NC(=O)CCc2nc(-c3ccccc3Cl)no2)cc1`, for which the GFP response vs DMSO was 101% (inactive) in test [1], 100% in test [1] (setting [6]), 102% in test [1] (setting [7]) and 108% (inactive) in test [3]. For the same compound, the figures for the GFP response relative to DMSO in test [2], in test [2] (setting [8]) and in test [2] (setting [9]) were 103% (inactive), 101% and 103%, respectively. The GFP response, % of DMSO was 97.5% (inactive) in test [4], 101% (inactive) in test [5], 102% in test [5] (setting [6]) and 98% in test [5] (setting [7]).
With `Cc1cccc(NC(=O)CC2SC(=O)N(c3ccccc3)C2=O)c1` (stereo not given), the GFP response vs DMSO was 96.6% (inactive) in test [1], 99.4% in test [1] (setting [6]), 93% in test [1] (setting [7]) and 109% (inactive) in test [3]. The GFP response relative to DMSO in test [2] is 126% (inactive); in test [2] (setting [8]), 128%; in test [2] (setting [9]), 126%. For the same compound, the GFP response, % of DMSO in test [4] was 93.9% (inactive); in test [5], 104% (inactive); in test [5] (setting [6]), 106%; in test [5] (setting [7]), 97.3%.
Regarding `C=CCOc1cccc(C(=O)/C=C2/C(=O)Nc3ccccc32)c1`, the GFP response vs DMSO in test [1] is 102% (inactive); in test [1] (setting [6]), 97.9%; in test [1] (setting [7]), 98.8%; in test [3], 112% (inactive). The GFP response relative to DMSO in test [2] is 114% (inactive); in test [2] (setting [8]), 107%; in test [2] (setting [9]), 117%. For the same compound, the GFP response, % of DMSO in test [4] is 105% (inactive); in test [5] it was 102% (inactive); in test [5] (setting [6]) it was 103%; in test [5] (setting [7]) it was 98.1%.
As to `Cc1ccn2c(NC(=O)c3ccco3)c(-c3ccccc3)nc2c1`, the GFP response vs DMSO in test [1] is 98.6% (inactive); in test [1] (setting [6]) it was 100%; in test [1] (setting [7]) it was 96.6%; in test [3] it was 107% (inactive). Further, the GFP response relative to DMSO in test [2] was 96.7% (inactive); in test [2] (setting [8]) it was 96%; in test [2] (setting [9]), 96.1%. Moreover, the GFP response, % of DMSO in test [4] was 94.8% (inactive); in test [5], 103% (inactive); in test [5] (setting [6]) it was 103%; in test [5] (setting [7]), 101%.
Turning to `CS(=O)(=O)N1N=C(c2ccc3nccnc3c2)CC1c1ccccc1` (stereo not given), the GFP response vs DMSO was 99.8% (inactive) in test [1], 102% in test [1] (setting [6]), 98.2% in test [1] (setting [7]) and 101% (inactive) in test [3]. Besides, the GFP response relative to DMSO is 100% (inactive) in test [2], 102% in test [2] (setting [8]) and 99.5% in test [2] (setting [9]). Also, the GFP response, % of DMSO in test [4] was 98.4% (inactive); in test [5] it was 103% (inactive); in test [5] (setting [6]), 103%; in test [5] (setting [7]), 102%.
For `C=CCOc1ccc(C(=O)n2cc(C(=O)OC)c3ccccc32)cc1`, the GFP response vs DMSO in test [1] was 95.6% (inactive); in test [1] (setting [6]), 97.1%; in test [1] (setting [7]), 96.4%; in test [3], 96.2% (inactive). For the same compound, the GFP response relative to DMSO in test [2] was 96.7% (inactive); in test [2] (setting [8]) it was 99.2%; in test [2] (setting [9]), 96.1%. The GFP response, % of DMSO was 101% (inactive) in test [4], 101% (inactive) in test [5], 103% in test [5] (setting [6]) and 101% in test [5] (setting [7]).
As to `CCCCN(CCCC)S(=O)(=O)c1ccc(C(=O)Nc2nnc(COC)o2)cc1`, the GFP response vs DMSO in test [1] is 106% (inactive); in test [1] (setting [6]), 106%; in test [1] (setting [7]), 103%; in test [3] it was 149% (inactive). Besides, the GFP response relative to DMSO was 131% (inactive) in test [2], 140% in test [2] (setting [8]) and 126% in test [2] (setting [9]). Moreover, the GFP response, % of DMSO was 106% (inactive) in test [4], 100% (inactive) in test [5], 103% in test [5] (setting [6]) and 101% in test [5] (setting [7]).
With `CCN(CC)Cc1c(O)ccc2c(C)c(CC(=O)OC)c(=O)oc12`, the GFP response vs DMSO was 103% (inactive) in test [1], 101% in test [1] (setting [6]), 100% in test [1] (setting [7]) and 103% (inactive) in test [3]. In addition, the GFP response relative to DMSO in test [2] is 101% (inactive); in test [2] (setting [8]) it was 97.5%; in test [2] (setting [9]), 102%. For the same compound, the GFP response, % of DMSO in test [4] was 106% (inactive); in test [5], 100% (inactive); in test [5] (setting [6]) it was 99.2%; in test [5] (setting [7]) it was 95.6%.
For the compound `O=C(c1ccc([N+](=O)[O-])o1)N1CCN(c2nc3c(F)cc(F)cc3s2)CC1`, the GFP response vs DMSO in test [1] is 80.1% (inactive); in test [1] (setting [6]) it was 78%; in test [1] (setting [7]), 67.5%; in test [3], 197% (active). The GFP response relative to DMSO in test [2] is 250% (active); in test [2] (setting [8]), 169%; in test [2] (setting [9]), 232%. Besides, the GFP response, % of DMSO is 102% (inactive) in test [4], 142% (inactive) in test [5], 108% in test [5] (setting [6]) and 121% in test [5] (setting [7]).
Consider `COc1cccc(-c2nnc(NC(=O)c3ccc(S(=O)(=O)N(CC(C)C)CC(C)C)cc3)o2)c1`, for which the GFP response vs DMSO was 99.7% (inactive) in test [1], 99.8% in test [1] (setting [6]), 100% in test [1] (setting [7]) and 102% (inactive) in test [3]. Moreover, the figures for the GFP response relative to DMSO in test [2], in test [2] (setting [8]) and in test [2] (setting [9]) were 98.8% (inactive), 97.9% and 97.5%, respectively. The GFP response, % of DMSO in test [4] is 101% (inactive); in test [5], 102% (inactive); in test [5] (setting [6]), 102%; in test [5] (setting [7]) it was 101%.
Take `Clc1ccc(-n2nnnc2Sc2ncnc3sccc23)cc1`: the GFP response vs DMSO is 100% (inactive) in test [1], 98.4% in test [1] (setting [6]), 98.8% in test [1] (setting [7]) and 131% (inactive) in test [3]. Moreover, the values for the GFP response relative to DMSO in test [2], in test [2] (setting [8]) and in test [2] (setting [9]) were 131% (inactive), 123% and 130%, respectively. Besides, the GFP response, % of DMSO in test [4] is 115% (inactive); in test [5] it was 106% (inactive); in test [5] (setting [6]), 105%; in test [5] (setting [7]), 105%.
For the compound `CCNC(=O)c1c(O)c2cccc3c2n(c1=O)CC3`, the GFP response vs DMSO in test [1] is 103% (inactive); in test [1] (setting [6]), 101%; in test [1] (setting [7]), 103%; in test [3], 94.7% (inactive). The results for the GFP response relative to DMSO in test [2], in test [2] (setting [8]) and in test [2] (setting [9]) were 103% (inactive), 101% and 105%, respectively. For the same compound, the GFP response, % of DMSO in test [4] was 99% (inactive); in test [5], 98.8% (inactive); in test [5] (setting [6]) it was 101%; in test [5] (setting [7]), 98.1%.
As for `COc1ccccc1N1CCN(C(=O)c2ccccc2Oc2ccccc2)CC1`, the GFP response vs DMSO in test [1] is 96.7% (inactive); in test [1] (setting [6]), 97%; in test [1] (setting [7]), 95.2%; in test [3], 101% (inactive). For the same compound, the GFP response relative to DMSO in test [2] was 91.8% (inactive); in test [2] (setting [8]), 92.9%; in test [2] (setting [9]), 87.3%. For the same compound, the GFP response, % of DMSO is 98.6% (inactive) in test [4], 98.6% (inactive) in test [5], 97.6% in test [5] (setting [6]) and 93.8% in test [5] (setting [7]).
